In ChEMBL document CHEMBL4190353, “Synthesis, structure-activity relationships and preliminary mechanism of action of novel water-soluble 4-quinolone-3-carboxamides as antiproliferative agents” (Eur J Med Chem, 2017):

What was measured:
MCF7 = experiment: Cytotoxicity against human MCF7 cells assessed as reduction in cell viability incubated for 24 hrs by MTT assay; format: functional, cell-based; details: MCF7, 24 h
In short: (§1)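 Cells were kept in McCoy's 5A with 10% fetal bovine serum, streptomycin and 100 units·mL⁻¹ penicillin at 37 °C under 5% CO₂/95% air. Viability was read by MTT optical density. IC50 is the concentration that lowers optical density by 50% relative to untreated cells. Values are means with SD of at least three independent determinations.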

RKO = experiment: Cytotoxicity against human RKO cells assessed as reduction in cell viability incubated for 24 hrs by MTT assay; format: functional, cell-based; in short: as §1
BGC-823 = experiment: Cytotoxicity against human BGC823 cells assessed as reduction in cell viability incubated for 24 hrs by MTT assay; format: functional, cell-based; details: BGC-823, 24 h; in short: as §1
HCT-116 = experiment: Cytotoxicity against human HCT116 cells assessed as reduction in cell viability incubated for 24 hrs by MTT assay; format: functional, cell-based; details: HCT-116, 24 h; in short: as §1
PC-3 = experiment: Cytotoxicity against human PC3 cells assessed as reduction in cell viability incubated for 24 hrs by MTT assay; format: functional, cell-based; details: PC-3, 24 h; in short: as §1
HEp-2 = experiment: Cytotoxicity against human Hep2 cells assessed as reduction in cell viability incubated for 24 hrs by MTT assay; format: functional, cell-based; details: HEp-2, 24 h; in short: as §1
HeLa = experiment: Cytotoxicity against human HeLa cells assessed as reduction in cell viability incubated for 24 hrs by MTT assay; format: functional, cell-based; in short: as §1
HepG2 = experiment: Cytotoxicity against human HepG2 cells assessed as reduction in cell viability incubated for 24 hrs by MTT assay; format: functional, cell-based; details: HepG2, 24 h; in short: as §1
HCT-8 = experiment: Cytotoxicity against human HCT8 cells assessed as reduction in cell viability incubated for 24 hrs by MTT assay; format: functional, cell-based; details: HCT-8, 24 h; in short: as §1
[1] = Solubility in water; format: physicochemical

Row | SMILES | IC50 (MCF7) [µM] | IC50 (RKO) [µM] | IC50 (BGC-823) [µM] | IC50 (HCT-116) [µM] | IC50 (PC-3) [µM] | IC50 (HEp-2) [µM] | IC50 (HeLa) [µM] | IC50 (HepG2) [µM] | IC50 (HCT-8) [µM] | solubility [1] [µg/mL]
1 | CCN(CC)CCCNC(=O)c1c[nH]c2cc(Br)ccc2c1=O.Cl | 21.1 | 38.7 | 44.7 | 44.3 | > 50 | 44.7 | > 50 | 45.7 | > 50 | > 10000
2 | CCN(CC)CCCNC(=O)c1c[nH]c2cc(Cl)ccc2c1=O.Cl | 22.4 | 25.2 | 23.4 | 23.3 | 39.8 | 25.1 | 22.4 | 28.2 | 28.8 | > 10000
3 | Oc1ccnc2cc(Cl)ccc12 | > 50 | > 50 | > 50 | > 50 | > 50 | > 50 | > 50 | > 50 | > 50 | 
4 | CCCCn1cc(C(=O)NCCN(CC)CC)c(=O)c2ccc(Cl)cc21.Cl | 35.5 | 16.8 | 7.11 | 21 | 44.6 | 22.6 | 21.6 | 6.92 | 46.8 | > 10000
5 | C=CCn1cc(C(=O)NCCCN(CC)CC)c(=O)c2ccc(Cl)cc21.Cl | 35.5 | 16.3 | 15.1 | 18.7 | 14.1 | 14.5 | 19.1 | 12.6 | 30 | > 10000
6 | CCN(CC)CCNC(=O)c1cn(CC)c2cc(Cl)ccc2c1=O.Cl | 25.1 | 23.4 | 12.3 | 19.8 | 15.9 | 42.3 | 13.8 | 9.52 | 25.1 | > 10000
7 | C=CCn1cc(C(=O)NCCN(CC)CC)c(=O)c2ccc(Cl)cc21.Cl | 47.9 | 30.1 | 12 | 35.6 | 44.5 | 24 | 38.9 | 19.1 | 30.2 | > 10000
8 | CCN(CC)CCCNC(=O)c1c[nH]c2cc(OC)ccc2c1=O.Cl | 34.7 | 42.5 | 40.8 | 38.9 | > 50 | 40.8 | 39.8 | 47.9 | 44.6 | > 10000
9 | CCN(CC)CCCNC(=O)c1cn(Cc2ccccc2)c2cc(Cl)ccc2c1=O.Cl | 4.54 | 7.89 | 5.21 | 8.65 | 10.2 | 4.51 | 4.9 | 4.43 | 19.5 | > 10000
10 | CCN(CC)CCNC(=O)c1cn(Cc2ccccc2)c2cc(Cl)ccc2c1=O.Cl | 15.8 | 14.3 | 10.2 | 11.2 | 9.5 | 7.02 | 5.83 | 4.32 | 23.1 | > 10000
11 | CCOC(=O)c1cn(Cc2ccccc2)c2cc(Cl)ccc2c1=O | 15.8 | 16.3 | 13.8 | 21.3 | 27.9 | 19.1 | 16.2 | 22.4 | 27.4 | 
12 | CCCCn1cc(C(=O)NCCCN(CC)CC)c(=O)c2ccc(Cl)cc21.Cl | 12.3 | 9.65 | 9.12 | 7.84 | 8.31 | 11.2 | 15.4 | 5.63 | 28.8 | > 10000
13 | CCN(CC)CCCNC(=O)c1c[nH]c2cc(F)ccc2c1=O.Cl | 36.8 | 29.8 | 46.3 | 38.6 | > 50 | 45.1 | 39.4 | > 50 | 48.5 | > 10000
14 | CCOC(=O)c1cn(CCCc2ccccc2)c2cc(Cl)ccc2c1=O | 14.1 | 9.86 | 18.6 | 10.8 | 16.1 | 7.63 | 14.8 | 15.1 | 17 | 
15 | CCCCn1cc(C(=O)OCC)c(=O)c2ccc(Cl)cc21 | > 50 | 45.2 | 43.6 | 39.8 | 41.7 | 35.5 | > 50 | 28.3 | > 50 | 
16 | CCOC(=O)c1cn(CC)c2cc(Cl)ccc2c1=O | > 50 | > 50 | 40.7 | > 50 | > 50 | > 50 | > 50 | 47.9 | > 50 | 
17 | CCN(CC)CCCNC(=O)c1cn(C)c2cc(Cl)ccc2c1=O.Cl | 10 | 11.2 | 17.8 | 9.85 | 15.8 | 4.51 | 9.5 | 8.72 | 22.4 | > 10000
18 | CCOC(=O)c1cn(C)c2cc(Cl)ccc2c1=O | > 50 | > 50 | 30.2 | > 50 | > 50 | 25 | > 50 | 38 | > 50 | 
19 | C=CCn1cc(C(=O)OCC)c(=O)c2ccc(Cl)cc21 | 49.8 | 48 | > 50 | > 50 | > 50 | > 50 | > 50 | 43.8 | 45.2 | 
20 | CCN(CC)CCNC(=O)c1cn(C)c2cc(Cl)ccc2c1=O.Cl | 22.4 | 24.6 | 27.6 | 15.6 | 31.6 | 17.8 | 28.9 | 10.2 | 32.6 | > 10000
21 | CCN(CC)CCCNC(=O)c1cn(CC)c2cc(Cl)ccc2c1=O.Cl | 14.1 | 10.2 | 11.7 | 8.78 | 12.6 | 9.82 | 15.1 | 10.5 | 16.9 | > 10000
